# Data as given in publication PMC3954597 (Biochemistry, 2014).
# Substitutions are numbered along the chain they refer to. Where two headings read alike, the source gives them in different places. Square brackets hold non-standard residues; d marks the D form. pY = N[C@@H](Cc1ccc(OP(=O)(O)O)cc1)C(=O)O
# T1: PTPD1 (Homo sapiens, UniProt Q16825)
# T1 sequence (Q16825 875-1174): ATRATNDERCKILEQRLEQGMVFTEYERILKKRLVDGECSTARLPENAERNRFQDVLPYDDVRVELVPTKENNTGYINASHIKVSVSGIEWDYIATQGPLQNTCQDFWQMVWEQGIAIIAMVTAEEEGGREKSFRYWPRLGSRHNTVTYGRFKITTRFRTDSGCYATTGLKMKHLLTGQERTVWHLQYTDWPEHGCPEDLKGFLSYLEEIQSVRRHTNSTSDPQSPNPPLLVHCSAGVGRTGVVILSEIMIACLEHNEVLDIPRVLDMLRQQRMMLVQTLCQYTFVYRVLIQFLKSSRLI
# T2: R24M PTP1B (Homo sapiens, UniProt P18031, R24M)
# T2 sequence (P18031 1-321 R24M): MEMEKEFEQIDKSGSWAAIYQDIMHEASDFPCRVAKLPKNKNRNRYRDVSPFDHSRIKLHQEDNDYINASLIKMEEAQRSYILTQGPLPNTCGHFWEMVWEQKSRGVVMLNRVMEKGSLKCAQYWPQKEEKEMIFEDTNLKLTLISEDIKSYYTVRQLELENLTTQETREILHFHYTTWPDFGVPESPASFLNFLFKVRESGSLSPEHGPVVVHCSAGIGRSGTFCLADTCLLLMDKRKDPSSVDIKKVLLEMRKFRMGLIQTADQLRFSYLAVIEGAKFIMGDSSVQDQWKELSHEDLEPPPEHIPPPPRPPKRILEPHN
# T3: PTP1B (Homo sapiens, UniProt P18031)
# T3 sequence (P18031 1-321): T2 sequence (P18031 1-321 R24M) with M24R
# T4: R47E PTP1B (Homo sapiens, UniProt P18031, R47E)
# T4 sequence (P18031 1-321 R47E): T2 sequence (P18031 1-321 R24M) with M24R, R47E
# T5: TCPTP (Homo sapiens, UniProt P17706)
# T5 sequence (P17706 1-314): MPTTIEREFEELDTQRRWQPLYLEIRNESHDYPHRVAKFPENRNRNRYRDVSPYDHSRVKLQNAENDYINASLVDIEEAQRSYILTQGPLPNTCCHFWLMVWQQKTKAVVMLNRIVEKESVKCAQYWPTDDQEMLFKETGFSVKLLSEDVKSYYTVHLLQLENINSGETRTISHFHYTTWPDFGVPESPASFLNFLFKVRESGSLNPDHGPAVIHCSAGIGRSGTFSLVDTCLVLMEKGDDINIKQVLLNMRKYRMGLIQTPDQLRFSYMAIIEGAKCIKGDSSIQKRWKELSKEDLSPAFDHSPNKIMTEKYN
# T6: SHP-2 (Homo sapiens, UniProt Q06124)
# T6 sequence (Q06124 199-593): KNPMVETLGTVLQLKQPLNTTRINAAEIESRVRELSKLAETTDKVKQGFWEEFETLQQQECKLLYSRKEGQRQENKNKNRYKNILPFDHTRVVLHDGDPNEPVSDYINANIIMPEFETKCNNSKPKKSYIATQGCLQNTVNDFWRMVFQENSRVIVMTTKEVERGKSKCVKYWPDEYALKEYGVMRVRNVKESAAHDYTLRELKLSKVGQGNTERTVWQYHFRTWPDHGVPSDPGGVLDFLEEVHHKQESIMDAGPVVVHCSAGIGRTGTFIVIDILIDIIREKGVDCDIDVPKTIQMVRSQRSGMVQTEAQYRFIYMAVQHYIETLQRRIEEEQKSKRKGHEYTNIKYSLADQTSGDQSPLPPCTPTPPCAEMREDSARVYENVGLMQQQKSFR
# T7: R47E PTP1B catalytic domain (amino acids 1-321) (human) (UniProt P18031)
# T7 sequence: T2 sequence (P18031 1-321 R24M) with M24R, R47E
# T8: wild-type PTP1B catalytic domain (amino acids 1-321) (human) (UniProt P18031)
# T8 sequence: T2 sequence (P18031 1-321 R24M) with M24R
# T9: R24M PTP1B catalytic domain (amino acids 1-321) (human) (UniProt P18031)
# T9 sequence: T2 sequence (P18031 1-321 R24M)
# T10: PTP-PEST catalytic domain (aa 5-300), GST fusion (human) (UniProt Q05209)
# T10 sequence: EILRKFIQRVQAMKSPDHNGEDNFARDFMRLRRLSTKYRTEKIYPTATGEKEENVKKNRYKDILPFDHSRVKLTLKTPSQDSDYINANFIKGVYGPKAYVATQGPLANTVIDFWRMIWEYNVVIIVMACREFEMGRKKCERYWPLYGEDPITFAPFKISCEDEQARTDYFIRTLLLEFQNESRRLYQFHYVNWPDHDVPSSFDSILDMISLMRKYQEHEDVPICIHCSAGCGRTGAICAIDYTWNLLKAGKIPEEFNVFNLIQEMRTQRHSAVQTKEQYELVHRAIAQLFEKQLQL
# T11: HePTP (aa 22-335), GST fusion (human) (UniProt P35236)
# T11 sequence: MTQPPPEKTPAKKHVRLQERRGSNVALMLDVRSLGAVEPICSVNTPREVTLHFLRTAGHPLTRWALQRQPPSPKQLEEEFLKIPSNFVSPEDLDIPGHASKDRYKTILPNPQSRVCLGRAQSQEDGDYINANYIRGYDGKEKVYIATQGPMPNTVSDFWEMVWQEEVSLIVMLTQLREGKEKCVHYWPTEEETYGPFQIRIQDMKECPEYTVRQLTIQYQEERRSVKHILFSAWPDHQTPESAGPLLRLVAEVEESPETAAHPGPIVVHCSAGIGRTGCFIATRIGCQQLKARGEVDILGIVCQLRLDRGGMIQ
# B1: Ac-ASSDEpYAA-NH2 (peptide)
# peptide: Ac-ASSDE[pY]AA-NH2
# SMILES: CC(=O)N[C@@H](C)C(=O)N[C@@H](CO)C(=O)N[C@@H](CO)C(=O)N[C@@H](CC(=O)O)C(=O)N[C@@H](CCC(=O)O)C(=O)N[C@@H](Cc1ccc(OP(=O)(O)O)cc1)C(=O)N[C@@H](C)C(=O)N[C@@H](C)C(N)=O
# B2: Ac-YRKRFpYRYKF-NH2 (basic) (peptide)
# peptide: Ac-YRKRF[pY]RYKF-NH2
# SMILES: CC(=O)N[C@@H](Cc1ccc(O)cc1)C(=O)N[C@@H](CCCNC(=N)N)C(=O)N[C@@H](CCCCN)C(=O)N[C@@H](CCCNC(=N)N)C(=O)N[C@@H](Cc1ccccc1)C(=O)N[C@@H](Cc1ccc(OP(=O)(O)O)cc1)C(=O)N[C@@H](CCCNC(=N)N)C(=O)N[C@@H](Cc1ccc(O)cc1)C(=O)N[C@@H](CCCCN)C(=O)N[C@@H](Cc1ccccc1)C(N)=O
# B3: Ac-SASASpYSASA-NH2 (neutral) (peptide)
# peptide: Ac-SASAS[pY]SASA-NH2
# SMILES: CC(=O)N[C@@H](CO)C(=O)N[C@@H](C)C(=O)N[C@@H](CO)C(=O)N[C@@H](C)C(=O)N[C@@H](CO)C(=O)N[C@@H](Cc1ccc(OP(=O)(O)O)cc1)C(=O)N[C@@H](CO)C(=O)N[C@@H](C)C(=O)N[C@@H](CO)C(=O)N[C@@H](C)C(N)=O
# B4: Ac-YDEDFpYDYEF-NH2 (acidic) (peptide)
# peptide: Ac-YDEDF[pY]DYEF-NH2
# SMILES: CC(=O)N[C@@H](Cc1ccc(O)cc1)C(=O)N[C@@H](CC(=O)O)C(=O)N[C@@H](CCC(=O)O)C(=O)N[C@@H](CC(=O)O)C(=O)N[C@@H](Cc1ccccc1)C(=O)N[C@@H](Cc1ccc(OP(=O)(O)O)cc1)C(=O)N[C@@H](CC(=O)O)C(=O)N[C@@H](Cc1ccc(O)cc1)C(=O)N[C@@H](CCC(=O)O)C(=O)N[C@@H](Cc1ccccc1)C(N)=O
# How the values were obtained:
# PTPD1 = target: T1, PTPD1; experiment: Pre-steady-state; type: biochemical; settings: 25 °C; initial phase not resolved, too fast for the instrument
# R24M PTP1B = target: T2, R24M PTP1B; experiment: PTP assay, R24M PTP1B; type: biochemical
# Summary of the method: (§1)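 E. coli-expressed catalytic domains were used: wild-type, R24M or R47E PTP1B (aa 1–321), and SHP-1 (aa 205–595). Reactions started with PTP (0.5–20000 nM final) and dephosphorylation was monitored continuously at 282 nm. kcat, KM and kcat/KM came from initial-rate fits (Michaelis–Menten, or V = kcat[E][S]/KM when KM >> [S]) or from fits of progress curves.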
# PTP1B = target: T3, PTP1B; experiment: PTP assay, wild-type PTP1B; type: biochemical; settings: WT PTP1B aa 1–321; pH 7.4
# Summary of the method: as §1
# R47E PTP1B = target: T4, R47E PTP1B; experiment: PTP assay, R47E PTP1B; type: biochemical
# Summary of the method: as §1
# HePTP = settings: cited from earlier work
# TCPTP = target: T5, TCPTP; experiment: PTP assay, TCPTP; type: biochemical; settings: catalytic domain; 100 mM HEPES pH 7.4; monitored at 282 nm
# SHP-2 = target: T6, SHP-2; settings: catalytic domain; cited from earlier work
# SHP-1 = SHP-1 (Homo sapiens, UniProt P29350); settings: catalytic domain; cited from earlier work
# SHP-1, sequence (P29350 205-595): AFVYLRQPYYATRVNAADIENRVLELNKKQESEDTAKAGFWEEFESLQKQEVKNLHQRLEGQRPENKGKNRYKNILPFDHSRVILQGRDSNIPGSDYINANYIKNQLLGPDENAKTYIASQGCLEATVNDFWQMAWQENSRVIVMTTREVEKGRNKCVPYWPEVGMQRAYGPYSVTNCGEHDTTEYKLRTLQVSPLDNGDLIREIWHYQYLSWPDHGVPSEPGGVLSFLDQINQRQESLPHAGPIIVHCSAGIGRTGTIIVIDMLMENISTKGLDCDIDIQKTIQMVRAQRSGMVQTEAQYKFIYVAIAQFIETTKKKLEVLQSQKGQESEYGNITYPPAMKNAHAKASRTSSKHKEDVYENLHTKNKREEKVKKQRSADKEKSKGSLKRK
# [1] = target: T7, R47E PTP1B catalytic domain (amino acids 1-321) (human)
# [2] = target: T8, wild-type PTP1B catalytic domain (amino acids 1-321) (human)
# [3] = target: T9, R24M PTP1B catalytic domain (amino acids 1-321) (human)
# [4] = target: T8, wild-type PTP1B catalytic domain (amino acids 1-321) (human); remark: listed apart in the source
# [5] = target: T10, PTP-PEST catalytic domain (aa 5-300), GST fusion (human)
# [6] = target: T11, HePTP (aa 22-335), GST fusion (human)
molecule,measurement,setting,value
"O=[N+]([O-])c1ccc(OP(=O)(O)O)cc1 [pNPP, p-nitrophenyl phosphate, reference compound]",k of initial phase,PTPD1,> 100 s⁻¹
same,Km,"R24M PTP1B; R24M PTP1B aa 1–321, pH 7.4",3 ± 0.1 µM
same,kcat,"R24M PTP1B; R24M PTP1B aa 1–321, pH 7.4",17 ± 1 s⁻¹
same,kcat/KM x 10^7,"R24M PTP1B; R24M PTP1B aa 1–321, pH 7.4",0.00057 x 10^7 M^−1 s^−1
same,WT/R24M,"R24M PTP1B; ratio of kcat/KM, WT over R24M PTP1B (fold reduction by the mutation)",1.2
same,kcat/KM x 10^7,PTP1B,0.00069 x 10^7 M^−1 s^−1
same,Km,"R47E PTP1B; R47E PTP1B aa 1–321, pH 7.4",2800 ± 300 µM
same,kcat,"R47E PTP1B; R47E PTP1B aa 1–321, pH 7.4",16 ± 1 s⁻¹
same,kcat/KM x 10^7,"R47E PTP1B; R47E PTP1B aa 1–321, pH 7.4",0.00057 x 10^7 M^−1 s^−1
same,WT/R47E,"R47E PTP1B; ratio of kcat/KM, WT over R47E PTP1B (fold decrease by the mutation)",1.2
DHTGFLpTEpY^187VATRW [reference compound],kcat/KM,HePTP,4800 M⁻¹ s⁻¹
WDEDFpYDWEF,Km,TCPTP,0.31 ± 0.01 µM
same,kcat,TCPTP,9.0 ± 0.4 s⁻¹
same,kcat/KM x10^6,TCPTP,29 x10^6 M^−1 s^−1
same,Km,SHP-2,6.3 ± 0.4 µM
same,kcat,SHP-2,43 ± 1 ^c s^−1
same,kcat/KM x10^6,SHP-2,6.8 ^c x10^6 M^−1 s^−1
same,Km,SHP-1,3.2 ± 0.3 µM
same,kcat,SHP-1,75 ± 2 ^c s^−1
same,kcat/KM x10^6,SHP-1,23 ^c x10^6 M^−1 s^−1
"phospho-ERK2 protein: phosphorylated ERK2 protein, HePTP substrate recruited via KIM domain",rate of dephosphorylation at the same site (pY187),HePTP,2.6 × 10^6 M^−1 s^−1
B1,"KM, steady-state dephosphorylation of the pY peptide",[1],32 µM
same,"KM, steady-state dephosphorylation of the pY peptide",[2],1.8 µM
same,"KM, steady-state dephosphorylation of the pY peptide",[3],3.8 µM
same,"KM, steady-state dephosphorylation of the pY peptide",[4],1.9 µM
B2,"kcat/KM, steady-state dephosphorylation of the pY peptide (KM not given)",[5],1500 M⁻¹ s⁻¹
B3,"KM, steady-state dephosphorylation of the pY peptide",[5],800 µM
B4,"KM, steady-state dephosphorylation of the pY peptide",[6],280 µM
same,"KM, steady-state dephosphorylation of the pY peptide",[5],2.2 µM
